# Experimental data published in ChEMBL document CHEMBL1126834, “Chemistry, binding affinities, and behavioral properties of a new class of "antineophobic" mitochondrial DBI receptor complex (mDRC) ligands” (J Med Chem, 1993).
# “And” between values parts separate entries of the source, which are not always exact repeats. Equal entries are not always repeated.
# Legend:
# [1] = target: GABA-A receptor; anion channel; test: Inhibitory activity at GABA A receptor, measured by the ability to displace [3H]GABA from GABA A receptor in rat brain; type: tissue-based
# Glutamate NMDA receptor = test: Inhibitory activity by measuring its ability to displace [3H]-MK-801 from glutamate(NMDA) receptor in rat brain; type: tissue-based
# [2] = target: GABA-A receptor; anion channel; test: Inhibitory activity at GABA A receptor, measured by the ability to displace [35S]TBPS from GABA A receptor in rat brain; type: tissue-based
# Cannabinoid receptor 1 = Cannabinoid receptor 1 (Rattus norvegicus, UniProt P20272); test: Inhibitory activity, measured by displacement [3H]CP-55940 from cannabinoid receptor (CB1) in rat brain; type: tissue-based
# [3] = target: Adrenergic receptor alpha; test: Inhibitory activity by measuring its ability to displace [3H]clonidine from alpha-adrenergic receptor in rat brain; type: tissue-based
# [4] = target: GABA-A receptor; anion channel; test: Inhibitory activity at GABA A receptor, measured by the ability to displace [3H]zolpidem from GABA A receptor in rat brain; type: tissue-based
# [5] = target: Adrenergic receptor alpha; test: Inhibitory activity by measuring its ability to displace [3H]WB-4101 from alpha-adrenergic receptor in rat brain; type: tissue-based
# [6] = target: T1, Gastrin/cholecystokinin type B receptor (Rattus norvegicus, UniProt P30553); test: Inhibitory activity by measuring its ability to displace [3H]L-365260 from cholecystokinin receptor in rat brain; type: tissue-based
# T1 sequence (P30553 whole entry): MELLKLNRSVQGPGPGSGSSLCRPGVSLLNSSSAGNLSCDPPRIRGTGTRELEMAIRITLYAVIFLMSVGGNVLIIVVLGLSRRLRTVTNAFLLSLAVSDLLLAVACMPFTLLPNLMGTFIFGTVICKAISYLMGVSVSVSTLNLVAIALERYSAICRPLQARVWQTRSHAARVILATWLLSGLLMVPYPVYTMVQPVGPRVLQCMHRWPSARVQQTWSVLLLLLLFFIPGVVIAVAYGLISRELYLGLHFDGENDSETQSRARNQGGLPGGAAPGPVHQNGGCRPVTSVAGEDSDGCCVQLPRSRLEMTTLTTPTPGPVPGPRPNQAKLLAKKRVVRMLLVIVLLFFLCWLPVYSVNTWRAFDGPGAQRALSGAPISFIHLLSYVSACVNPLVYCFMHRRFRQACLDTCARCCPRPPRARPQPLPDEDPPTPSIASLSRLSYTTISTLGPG
# Adrenergic receptor beta = Adrenergic receptor beta (Rattus norvegicus, UniProt P18090+P10608+P26255); test: Inhibitory activity by measuring its ability to displace [125I]pindolol from beta-adrenergic receptor in rat brain; type: tissue-based
# Translocator protein = Translocator protein (Rattus norvegicus, UniProt P16257); test: Binding affinity against mitochondrial DBI complex (peripheral benzodiazepine receptor) using primary cultures of glial cells
# Method in brief: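 Glia from cerebella of 8-day-old Sprague–Dawley rat pups, trypsin-dissociated and grown 14 days (~95% astroglia). Cells lysed in 50 mM Hepes pH 7.4, 4 μg protein per tube. Incubated with [3H]4'-chlorodiazepam and competitor for 90 min at 4 °C, then filtered. Nonspecific binding defined with 10 μM 4'-chlorodiazepam. Triplicate competition curves; IC50 by nonlinear regression, converted to Ki (Bylund–Yamamura).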
# [7] = Inhibitory activity at GABA B receptor, measured by the ability to displace [3H]baclofen from GABA B receptor in rat brain; type: tissue-based
# [8] = Inhibitory activity by measuring its ability to displace [3H]glycine from glycine receptor in rat brain; type: tissue-based
# [9] = target: GABA-A receptor; anion channel; test: Inhibitory activity at GABA A receptor, measured by the ability to displace [3H]flumazenil from GABA A receptor in rat brain; type: tissue-based
# Rattus norvegicus [10] = test: Tested for antineophobic activity using the elevated plus maze test administered at 71 umol/kg perorally in rats; type: functional
# [11] = Inhibitory activity by measuring its ability to displace [3H]spiperone from dopamine or serotonin 5-HT-1 receptors in rat brain; type: tissue-based
# [12] = target: Sigma receptor (Rattus norvegicus); test: Tested for inhibitory activity by measuring its ability to displace [3H]3-PPP from sigma receptor in rat brain
# [13] = target: Serotonin 2 (5-HT2) receptor (Rattus norvegicus); test: Inhibitory activity by measuring its ability to displace [3H]ketanserin from serotonin receptor in rat brain
# Opioid receptor [14] = target: T2, Opioid receptor (Rattus norvegicus, UniProt P33533+P34975+P33535); test: Inhibition of [3H]naxolone binding to opiate receptors in rat brain; type: tissue-based
# [15] = Tested for inhibitory activity by measuring its ability to displace [3H]AMPA from glutamate (non-NMDA) receptor in rat brain; type: tissue-based
# Rattus norvegicus [16] = test: Tested for antineophobic activity using the elevated plus maze test administered at 78 umol/kg perorally in rats; type: functional
# Rattus norvegicus [17] = test: Tested for antineophobic activity using the elevated plus maze test administered at 55 umol/kg perorally in rats; type: functional
# Opioid receptor [18] = target: T2, Opioid receptor; test: Displacement of [3H]naxolone from opiate receptor of rat brain
# Rattus norvegicus [19] = test: Tested for antineophobic activity using the elevated plus maze test administered at 40 umol/kg perorally in rats; type: functional
# Rattus norvegicus [20] = test: Tested for antineophobic activity administered at 225 umol/kg perorally in adrenalectomized/castrated rats; type: functional
# Method in brief: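 Rats of 175–200 g were adrenalectomized and castrated 3 days before the elevated plus maze. Drug was suspended in 1% DMSO/H2O and given by oral gavage 1 h before the test. […] was scored; n = 10 rats, mean ± SEM.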
# Rattus norvegicus [21] = test: Tested for antineophobic activity using the elevated plus maze test administered at 57 umol/kg perorally in rats; type: functional
# [22] = target: Adrenergic receptor alpha; test: Displacement of [3H]clonidine from alpha-adrenergic receptor in rat brain; type: tissue-based
# Rattus norvegicus [23] = test: Tested for antineophobic activity using the elevated plus maze test administered at 53 umol/kg perorally in rats; type: functional
# Rattus norvegicus [24] = test: Tested for antineophobic activity using the elevated plus maze test administered at 51 umol/kg perorally in rats; type: functional
# Cannabinoid receptor 1, sequence (P20272 whole entry): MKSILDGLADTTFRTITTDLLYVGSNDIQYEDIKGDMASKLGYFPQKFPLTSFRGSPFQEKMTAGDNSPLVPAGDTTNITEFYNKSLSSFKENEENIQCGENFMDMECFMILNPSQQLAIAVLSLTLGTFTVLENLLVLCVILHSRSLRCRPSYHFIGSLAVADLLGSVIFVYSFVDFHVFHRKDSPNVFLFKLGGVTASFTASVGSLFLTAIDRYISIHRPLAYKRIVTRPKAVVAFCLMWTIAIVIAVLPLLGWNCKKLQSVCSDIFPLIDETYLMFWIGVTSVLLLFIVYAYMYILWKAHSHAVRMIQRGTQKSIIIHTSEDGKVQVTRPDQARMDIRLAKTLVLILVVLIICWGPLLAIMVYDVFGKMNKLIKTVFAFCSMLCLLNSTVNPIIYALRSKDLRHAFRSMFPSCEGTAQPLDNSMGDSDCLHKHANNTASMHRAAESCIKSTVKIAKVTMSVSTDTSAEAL
# Translocator protein, sequence (P16257 whole entry, looked up): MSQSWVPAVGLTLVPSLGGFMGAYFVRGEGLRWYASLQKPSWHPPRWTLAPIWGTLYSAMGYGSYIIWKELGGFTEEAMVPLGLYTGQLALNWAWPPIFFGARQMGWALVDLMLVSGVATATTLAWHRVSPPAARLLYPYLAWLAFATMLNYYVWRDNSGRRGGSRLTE
IC50 [1] [µM],IC50 (Glutamate NMDA receptor) [µM],IC50 [2] [µM],IC50 (Cannabinoid receptor 1) [µM],IC50 [3] [µM],IC50 [4] [µM],IC50 [5] [µM],IC50 [6] [µM],IC50 (Adrenergic receptor beta) [µM],Ki (Translocator protein) [µM],IC50 [7] [µM],IC50 [8] [µM],IC50 [9] [µM],IC50 [11] [µM],IC50 [12] [µM],IC50 [13] [µM],IC50 (Opioid receptor [14]) [µM],IC50 [15] [µM],Compound,also measured
> 1,> 1,> 1,> 1,> 1,> 1,> 1,> 1,> 1,0.323,> 1,> 1,> 1,> 1,> 1,> 1,> 1,> 1,CCCCCCNC(=O)Cc1c(-c2ccc(F)cc2)[nH]c2ccccc12,No. of entries (Rattus norvegicus [10]): 0.6; Time (Rattus norvegicus [10]): 1.6%
> 1,> 1,> 1,> 1,> 1,> 1,> 1,> 1,> 1,0.35,> 1,> 1,> 1,> 1,,,,> 1,O=C(Cc1c(-c2ccccc2)[nH]c2ccccc12)N1CCCCC1,No. of entries (Rattus norvegicus [16]): 2.3; Time (Rattus norvegicus [16]): 5.7%
> 1,> 1,> 1,> 1,> 1,> 1,> 1,> 1,> 1,0.0041,> 1,> 1,> 1,> 1,,,,> 1,CCCCCCN(CCCCCC)C(=O)Cc1c(-c2ccccc2)[nH]c2ccc(Cl)cc12,No. of entries (Rattus norvegicus [17]): 2.3; Time (Rattus norvegicus [17]): 4.3%
> 1,> 1,> 1,> 1,> 1,> 1,> 1,> 1,> 1,0.1,> 1,> 1,> 1,> 1,> 1,> 1,,> 1,CCCN(CCC)C(=O)Cc1c(-c2ccc(F)cc2)[nH]c2ccccc12,IC50 (Opioid receptor [18]): > 1 µM
> 1,> 1,> 1,> 1,> 1,> 1,> 1,> 1,> 1,0.045,> 1,> 1,> 1,> 1,> 1,> 1,> 1,> 1,CCCCN(CCCC)C(=O)Cc1c(-c2ccc(F)cc2)[nH]c2ccccc12,No. of entries (Rattus norvegicus [19]): 3.6; Time (Rattus norvegicus [19]): 8%
> 1,> 1,> 1,> 1,> 1,> 1,> 1,> 1,> 1,0.0044,> 1,> 1,> 1,> 1,,,,> 1,CCCCCCN(CCCCCC)C(=O)Cc1c(-c2ccc(F)cc2)[nH]c2ccccc12,No. of entries (Rattus norvegicus [20]): 4.9 and 5.5; Time spent (Rattus norvegicus [20]): 22 s and 25 s; No. of entries (Rattus norvegicus [21]): 2.1; Time (Rattus norvegicus [21]): 4.5%
> 1,> 1,> 1,> 1,,> 1,> 1,> 1,> 1,0.0023,> 1,> 1,> 1,> 1,> 1,> 1,> 1,> 1,CCCCCCN(CCCCCC)C(=O)Cc1c(-c2ccc(F)cc2)[nH]c2ccc(Cl)cc12,IC50 [22]: > 1 µM; No. of entries (Rattus norvegicus [23]): 0.4; Time (Rattus norvegicus [23]): 0.4%
> 1,> 1,> 1,> 1,> 1,> 1,> 1,> 1,> 1,0.0036,> 1,> 1,> 1,> 1,> 1,> 1,> 1,> 1,CCCCCCN(CCCCCC)C(=O)Cc1c(-c2ccc(Cl)cc2)[nH]c2ccc(Cl)cc12,No. of entries (Rattus norvegicus [24]): 2.3; Time (Rattus norvegicus [24]): 5.3%
